# Compounds with a hit are over-represented: about 4.1% of the library has one in this group of screens.
# KCNQ1 act: human KCNQ1 channel potentiation or activation | P51787 | CHO-K1 KCNQ1, thallium flux FluxOR fluorescence; hits give high values | B-score at 10 µM | 310,000 compounds, 0.35% hits;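 active = fluorescence ratio B-score, a plate-corrected score, at least three library SD, with initial intensity B-score within 5 SD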
# Target sequence (P51787 whole entry, looked up): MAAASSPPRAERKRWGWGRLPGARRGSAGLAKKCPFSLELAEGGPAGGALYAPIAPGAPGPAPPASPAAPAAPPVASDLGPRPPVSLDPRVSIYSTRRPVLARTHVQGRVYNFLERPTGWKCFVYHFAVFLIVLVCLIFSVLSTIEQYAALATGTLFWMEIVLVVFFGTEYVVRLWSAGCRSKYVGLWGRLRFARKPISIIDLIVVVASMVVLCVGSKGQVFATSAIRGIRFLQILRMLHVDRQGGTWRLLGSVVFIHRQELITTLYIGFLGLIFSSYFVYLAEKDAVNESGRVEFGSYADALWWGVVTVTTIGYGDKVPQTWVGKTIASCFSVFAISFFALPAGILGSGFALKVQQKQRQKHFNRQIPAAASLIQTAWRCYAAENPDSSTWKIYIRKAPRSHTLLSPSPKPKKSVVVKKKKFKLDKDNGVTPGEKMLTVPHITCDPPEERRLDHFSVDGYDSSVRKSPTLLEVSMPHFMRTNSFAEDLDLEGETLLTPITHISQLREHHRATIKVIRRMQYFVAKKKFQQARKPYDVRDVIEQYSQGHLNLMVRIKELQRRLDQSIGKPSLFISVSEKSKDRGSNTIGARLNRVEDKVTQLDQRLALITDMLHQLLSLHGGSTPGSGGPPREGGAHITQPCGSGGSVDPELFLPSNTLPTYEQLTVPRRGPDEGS
#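 Schedule – 37 °C overnight plating, 90-min dark dye load, 20-min compound pretreatment · System – stable KCNQ1 CHO-K1 line · Probe or stimulus – thallium- and potassium-containing depolarizing buffer · Measured by – kinetic FluxOR fluorescence, 10 s baseline plus 110 s post-stimulus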
# KCNQ1 inh: blocks the human KCNQ1 potassium channel; P51787; B-score at 10 µM; AID 2642; CHO-K1 KCNQ1, FluxOR thallium flux fluorescence; hits give high values; 310,000 compounds, 1.3% hits;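 active = compounds whose thallium flux B-score, printed positive for inhibition, exceeds three library SD while starting fluorescence stays within three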;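 note: channel opened by potassium depolarization with thallium stimulus after 20 min compound exposure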
# hERG protect: shields human hERG channel from block by proarrhythmic agents; activation (rescue from dofetilide block), less the hit threshold, % at 10 µM; 310,000 compounds, 0.51% hits; CHO-hERG, FluxOR thallium flux, dofetilide IC70 present;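 active = activation above the mean of controls blocked by dofetilide plus 5 SD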;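 note: thallium influx through hERG after potassium depolarization seen as dye fluorescence rise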
# KCNK9 block: inhibitors of human KCNK9 two-pore domain potassium channel. 310,000 compounds, 1.2% hits. Q9NPC2. B-score at 10 µM. HEK293 KCNK9, FluxOR thallium flux fluorescence; hits give low values. AID 488922;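 active = ratio B-score over 3 SD below the library mean, with starting fluorescence within 5 SD of its mean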;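 note: negative B-score means less thallium flux so channel inhibition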
# KCC2 mod: KCC2 (human) Cl- transport modulation; AID 1456; Q9H2X9; B-score of Tl+ flux slope (higher = more flux/activation; lower = inhibition) at 10 µM; KCC2 cells, thallium flux FluoZin-2 fluorescence; 190,000 compounds, 2.2% hits;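 active = thallium flux slope and its plate-corrected score both differing from the plate sample mean at a set confidence after two filtering rounds, in either direction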;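 note: slope of fluorescence scaled to starting intensity during 10 to 20 s after thallium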
# KCNK3 inh: human KCNK3 channel inhibition, primary screen. O14649. CHO-KCNK3 thallium flux, FluxOR fluorescence; hits give low values. B-score at 10 µM. 340,000 compounds, 0.84% hits;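 active = B-score under library mean minus 4 SD, starting fluorescence ratio at most library mean plus 5 SD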;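 note: more negative B-score means stronger inhibition of thallium flux through KCNK3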
# The depositor's hits bear a star; i = inactive; x = no result shown.
SMILES,KCNQ1 act,KCNQ1 inh,hERG protect,KCNK9 block,KCC2 mod,KCNK3 inh
O=[N+]([O-])c1cc(Cl)ccc1N1CCCC1,i,i,-8,i,-1,i
Cc1cc2c(=Cc3ccc(N(C)C)cc3)c3ccccc3n2[n+]1C,x,x,x,x,x,-10*
CCCCN(CCCC)c1nc(OC)nc(-n2nnc(C(C)=O)c2C)n1,i,i,-16,-6.6*,x,i
Cc1ccc(NC(=O)C2CCN(S(=O)(=O)c3ccc4c(c3)CCCC(=O)N4)CC2)c(Br)c1,i,i,-8,i,x,i
CC[n+]1ccccc1/C=C1\Sc2ccc(C)cc2N1C,i,7*,-33,i,x,i
O=C(O)C1CCN(c2nc(-c3ccccc3)nc3c2oc2ccccc23)CC1,i,i,-4,i,-2.8*,i
CO/N=C/c1ccc(N2CCN(C(=O)c3ccc(Cl)cc3Cl)CC2)c([N+](=O)[O-])c1,i,7*,-20,i,-0.42,i
Cc1c(C(=O)N2CCN(c3ccccc3)CC2)oc2c(Cl)cccc12,x,x,x,x,x,-9.9*
CC(C)(C)c1ccccc1NC(=O)CN1C(=O)NC(Cc2ccccc2)C1=O (stereo not given),i,i,-9,i,x,i
CC1CC(NC(=O)c2c(O)nc3sccn3c2=O)CC(C)(C)C1 (stereo not given),i,i,-7,i,x,i
COc1ccc(-n2c(-c3ccccc3)c[n+]3c2CCC3)cc1,i,i,-7,i,-0.1,i
CCOC(=O)c1c(NS(=O)(=O)c2cccc(OC)c2)sc2c1CCC2,i,i,-4,i,38*,i
c1ccc2nc(N3CCCC3)c(N3CCCCC3)nc2c1,x,x,x,x,x,-10*
O=C(O)c1nn(CCOc2c(Cl)cccc2Cl)c(=O)c2ccccc12,i,i,-10,i,x,i
C[C@H]1COC2=C1C(=O)C(=O)c1c2ccc2c1CCCC2(C)C,i,i,-18,i,-0.049,-8.7*
Fc1ccc(/C=N/NC(=S)Nc2ccc(Cl)cc2)cc1F,i,i,-7,i,8.6*,i
CCOc1ccc(/C=N/NC(=O)c2ccccc2O)cc1CN1CC2CC(C1)c1cccc(=O)n1C2 (stereo not given),x,x,x,x,x,i
CC(Sc1ccc(S(=O)(=O)N2CCOCC2)cn1)c1ccccc1Cl (stereo not given),x,x,x,x,x,i
CCOc1cc(N2CCOCC2)c(OCC)cc1NC(=O)c1ccc(NC(C)=O)cc1,i,i,40*,i,x,i
S=C(Cc1ccccc1)Nc1ccccc1,x,x,x,x,x,i
C1=CCC(CN2CCNCC2)CC1 (stereo not given),i,i,-2,i,-1.9,i
Cc1ccc(S(=O)(=O)NCCC(=O)N2CCC(Cc3ccccc3)CC2)cc1,i,i,-11,i,x,i
COc1cccc(CN2CCCC(C(=O)c3ccc4c(c3)OCO4)C2)c1OC (stereo not given),i,i,-6,i,-0.055,i
O=C(C[n+]1ccccc1)N/N=C/c1ccc(Cl)c(Cl)c1,i,i,5.2*,i,x,i
O=C(Nc1ccccc1N1CCCCC1)c1ccc(Cl)cc1,i,i,-7,-6.7*,x,i
SMILES,KCNQ1 act,KCNQ1 inh,hERG protect,KCNK9 block,KCC2 mod,KCNK3 inh
COc1ccc(Nc2nc(-c3cccs3)nc3ccccc23)cc1S(=O)(=O)N1CCOCC1,i,i,-27,i,x,-11*
Cc1ccc(C(=O)N2CCCCC2)cc1S(=O)(=O)N1CCCC1,i,i,-7,i,x,i
O=C1C=C(c2ccc3[nH]ccc3c2)C[C@@H](c2ccc(Cl)cc2)C1,x,x,x,x,x,i
CC1(C)CC1C(=O)Nc1ccc([N+](=O)[O-])cc1Br (stereo not given),i,i,-7,i,0.89,i
COc1ccc(C(=O)n2nc(C)cc2Nc2ccccc2)cc1,i,i,-4,-7.4*,-0.3,i
O=C(Nc1cccc(Cl)c1)N1CCN2C(=O)c3ccccc3C12c1ccccc1 (stereo not given),i,11*,-11,i,-0.16,i
O=C(Cn1c(=O)[nH]c2ccccc2c1=O)N1CCN(c2cccc(Cl)c2)CC1,i,i,1,i,-0.83,i
Cc1nc(-c2ccc(NC(=O)Cc3ccccc3)cc2)cs1,8*,i,2,i,x,i
CCN1/C(=C/C=C/C=C/C=C/c2sc3ccccc3[n+]2CC)Sc2ccccc21,i,i,-33,i,x,i
C#C[C@]1(O)CC[C@H]2[C@@H]3CCc4cc(O)ccc4[C@H]3CC[C@@]21C,9*,i,-13,i,-0.44,i
N#CN1CCC(NS(=O)(=O)c2ccc(C(F)(F)F)cc2)C1 (stereo not given),x,x,x,x,x,i
CCOc1ccc(NC(=O)N(CCN2CCOCC2)Cc2ccc3c(c2)CCCN3CC)cc1,i,i,-9,i,x,i
OCc1cc(C(O)CNCCCCCCOCCCCc2ccccc2)ccc1O (stereo not given),i,i,-10,i,-3*,i
CCc1ccc(-c2cc3c(=O)n(CC(=O)NCCCN4CCN(C)CC4)ncn3n2)cc1,i,i,-18,i,x,i
CCCCOC(=O)c1ccc(NC(=O)c2cc(Cl)ccc2OC)cc1,i,i,-5,i,x,i
CCn1cc(/C=C(\NC(=O)c2ccc(OC)c(OC)c2)C(=O)NCCCN2CCOCC2)c2ccccc21,i,i,-4,i,x,i
Cc1cccc(NC(=S)NNC(=O)c2csc(C(C)C)c2)c1,i,i,-11,i,16*,i
COC(=O)c1nc(Cl)c(Cl)c(N)c1Cl,i,i,-4,i,0.038,i
COc1ccc(N2CCN(c3ncnc4scc(-c5ccc(C)cc5)c34)CC2)cc1,i,i,-4,-7.9*,x,i
Cc1cc(C(=O)OCC(=O)N(CC(C)C)c2c(N)n(Cc3ccccc3)c(=O)[nH]c2=O)c(C)o1,i,i,-14,i,x,i
OC(c1ccccc1)(c1ccccc1)c1nccc2ccccc12,x,x,x,x,x,-10*
Cc1ccc(Oc2c(C(N)=O)cc([N+](=O)[O-])cc2[N+](=O)[O-])cc1,i,6*,-15,i,1.1,i
CCOc1ccc(OCCC(=O)N(CC)CC(=O)Nc2ccccc2OC)cc1,x,x,x,x,x,i
Cc1ccc(CN2CCN(/N=C/c3ccc(O)c(O)c3)CC2)cc1,i,i,7.1*,i,x,i
Nc1nc(CCl)nc(Nc2ccc3ccccc3c2)n1,13*,i,-10,i,-2,i
O=c1c2cc(-c3ccccc3)sc2ncn1-n1cccc1,i,i,1,i,0.84,i

# Bioassay records from PubChem BioAssay.
